According to ChEMBL document CHEMBL1145091, “Ring-expanded ("fat") nucleoside and nucleotide analogues exhibit potent in vitro activity against flaviviridae NTPases/helicases, including those of the West Nile virus, hepatitis C virus, and Japanese encephalitis virus” (J Med Chem, 2003):
pIC50, pKi: −log10 of the molar value.

Tests used:
[1] = Tested for inhibition against Helicase activity of human NTPase/Helicase Suv3 (delta1-159) in presence of ATP adjusted to 4.2 uM and 4.7 pM of DNA substrate; type: functional
Summary of the method: (§1)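 Unwinding of a 32P 5'-end-labelled partial duplex (26-mer released strand on 40-mer template; DNA or RNA as per line, 4.7 pM nucleotide base), using purified NTPase/helicase (2 pmol WNV from infected Vero E6 medium; 0.5 pmol HCV or 4 pmol JEV NS3 domain, or 0.2 pmol Suv3(Δ1–159), E. coli-expressed). ATP was set at each enzyme's ATPase Km: WNV 9.5 μM, HCV 105 μM, JEV 235 μM, Suv3 4.2 μM. The reaction ran in pH 7.5 Tris with 2 mM MgCl2 for 30 min at 30 °C.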

[2] = test system: Japanese encephalitis virus; test: Tested for inhibition against Helicase activity of Japanese encephalitis virus (JEV) in presence of ATP adjusted to 235 uM and 4.7 pM of DNA substrate; type: functional; summary of the method: as §1
[3] = test system: West Nile virus; test: Tested for inhibition against Helicase activity of west nile virus (WNV) in presence of ATP adjusted to 9.5 uM and 4.7 pM of DNA substrate; type: functional; summary of the method: as §1
[4] = test system: Hepatitis C virus; test: Tested for inhibition against Helicase activity of hepatitis C virus (HCV) in presence of ATP adjusted to 105 uM and 4.7 pM of DNA substrate; type: functional, Hepacivirus hominis; summary of the method: as §1
[5] = test system: Japanese encephalitis virus; test: Tested for inhibition against Helicase activity of Japanese encephalitis virus (JEV) in presence of ATP adjusted to 235 uM and 4.7 pM of RNA duplex substrate; type: functional; summary of the method: as §1
[6] = test system: West Nile virus; test: Tested for inhibition against Helicase activity of west nile virus (WNV) in presence of ATP adjusted to 9.5 uM and 4.7 pM of RNA duplex substrate; type: functional; summary of the method: as §1
[7] = test system: Hepatitis C virus; test: Tested for inhibition against Helicase activity of hepatitis C virus (HCV) in presence of ATP adjusted to 105 uM and 4.7 pM of RNA duplex substrate; type: functional, Hepacivirus hominis; summary of the method: as §1
[8] = Tested for inhibition against Helicase activity of human NTPase/Helicase Suv3 (delta1-159) in presence of ATP adjusted to 4.2 uM and 4.7 pM of RNA duplex substrate; type: functional; summary of the method: as §1
[9] = test system: West Nile virus; test: Tested for activating effect of west nile virus (WNV) in presence of ATP adjusted to […] and 4.7 pM of DNA substrate; type: functional
[10] = test system: Hepatitis C virus; test: Tested for activating effect of hepatitis C virus (HCV) in presence of ATP adjusted to 105 uM and 4.7 pM of DNA substrate; type: functional, Hepacivirus hominis; summary of the method: as §1
[11] = test system: Japanese encephalitis virus; test: Tested for inhibition against […] ATPase activity of Japanese encephalitis virus (JEV) in presence of ATP adjusted to 1*10e-4 of Km of enzyme; type: functional
Summary of the method: (§2)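 ATPase assay measuring 33Pi released from [γ-33P]ATP. Enzymes were 2 pmol WNV, 0.5 pmol HCV, 4 pmol JEV or 0.2 pmol Suv3(Δ1–159). The reaction ran in pH 7.5 Tris with 2 mM MgCl2 and 0.1 mg/mL BSA for 30 min at 30 °C and was stopped with activated charcoal; supernatant was scintillation-counted.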

[12] = Tested for inhibition against 42 nM ATPase activity of human NTPase/Helicase Suv3 (delta1-159) in presence of ATP adjusted to 1*10e-5 of Km of enzyme; type: functional; summary of the method: as §2
[13] = test system: Japanese encephalitis virus; test: Tested for inhibition against 2.35 nM ATPase activity of Japanese encephalitis virus (JEV) in presence of ATP adjusted to 1*10e-5 of Km of enzyme; type: functional; summary of the method: as §2
[14] = test system: West Nile virus; test: Tested for inhibition against 95 pM ATPase activity of west nile virus (WNV) in presence of ATP adjusted to 1*10e-4 of Km of enzyme; type: functional; summary of the method: as §2
[15] = Tested for inhibition against 42 pM ATPase activity of human NTPase/Helicase Suv3 (delta1-159) in presence of ATP adjusted to 1*10e-4 of Km of enzyme; type: functional; summary of the method: as §2
[16] = test system: West Nile virus; test: Tested for inhibition against 95 pM ATPase activity of west nile virus (WNV) in presence of ATP adjusted to 1*10e-5 of Km of enzyme; type: functional; summary of the method: as §2
[17] = test system: Hepatitis C virus; test: Tested for inhibition against 1.05 nM ATPase activity of hepatitis C virus (HCV) in presence of ATP adjusted to 1*10e-5 of Km of enzyme; type: functional, Hepacivirus hominis; summary of the method: as §2
[18] = test system: Hepatitis C virus; test: Tested for inhibition against 1.05 nM ATPase activity of hepatitis C virus (HCV) in presence of ATP adjusted to 1*10e-4 of Km of enzyme; type: functional, Hepacivirus hominis; summary of the method: as §2
[19] = test system: Flavivirus; test: Tested for inhibition against Flaviviridae NTPase/helicase (NTPase/helicase Non structural protein 3); type: functional; conditions: Orthoflavivirus
[20] = test system: Hepatitis B virus; test: Tested for inhibition against […] in cultured human hepatoblastoma 2.2.15 cells; type: functional, organism-based; conditions: HepG2 2.2.15
[21] = test system: Human rhinovirus sp.; test: Antirhino activity determined; type: functional, organism-based
[22] = Antimeasles activity determined; type: functional

`CO[C@@H]1[C@H](O)[C@@H](CO)O[C@H]1n1cnc2c(=O)[nH][nH]c(=O)c21` showed a pIC50 [1] of under 3.30, a pIC50 [2] of under 3.30 and a pIC50 [3] of 4.52. The pIC50 [4] was 3.35.

Compound `NC1=NC(=O)C2C(N=CN2COCCO)C(=O)N1` (centres undefined) has a pIC50 [2] of under 3.30, a pIC50 [3] of under 3.30 and a pIC50 [4] of under 3.30.

For `NC1=NC(=O)C2C(N=CN2COCCOCc2ccccc2)C(=O)N1` (centres undefined), the pIC50 [1] was 5.30, the pIC50 [5] was under 3.30 and the pIC50 [6] was 5.48. The pIC50 [7] was 5.26, the pIC50 [2] was 3.82 and the pIC50 [8] was 5.22. The pIC50 [3] was 5.24 and the pIC50 [4] was 4.96.

Work on `O=C1NC2C(N=CN2Cc2ccccc2)C(=O)N(Cc2ccccc2)N1` (centres undefined) yielded a pIC50 [1] of under 3.30, a pIC50 [5] of under 3.30 and a pIC50 [6] of under 3.30. For the same compound, the pIC50 [7] was under 3.30, the pIC50 [2] was under 3.30 and the pIC50 [8] was under 3.30. For the same compound, the pIC50 [3] was 5.46 and the pIC50 [4] was under 3.30.

`NC1=NC(=O)C2C(N=CN2[C@H]2O[C@H](CO)[C@@H](O)[C@H]2O)C(=O)N1` (some centres undefined) gave an ED200 [9] of 60 µM, a pIC50 [1] of under 3.30 and a pIC50 [5] of 5.35. It also gave a pIC50 [6] of 3.66, a pIC50 [7] of 4.92 and a pIC50 [2] of under 3.30. It also gave an ED200 [10] of 150 µM and a pIC50 [8] of 5.46.

`Nc1nc(=O)c2c(ncn2[C@@H]2C[C@H](O)[C@@H](CO)O2)c(=O)[nH]1` gave a pIC50 [1] of 4.55, a pIC50 [5] of 5.70 and a pIC50 [6] of 5.24. It also gave a pIC50 [7] of under 3.30, a pIC50 [2] of 4.89 and a pIC50 [8] of 3.82. The pIC50 [3] was 4.60 and the pIC50 [4] was 5.15.

`CO[C@@H]1[C@H](O)[C@@H](CO)O[C@H]1n1cnc2c(=O)[nH]c(N)nc(=O)c21` gave a pIC50 [1] of under 3.30, a pIC50 [2] of under 3.30 and an ED200 [10] of 350 µM. For the same compound, the pIC50 [3] was under 3.30.

Compound `NC1=NC(=O)C2N=CNC2C(=O)N1` (centres undefined) has a pIC50 [5] of under 3.30, a pIC50 [6] of 3.66 and a pIC50 [7] of 3.70. It also gave a pIC50 [2] of under 3.30, a pIC50 [8] of 3.30 and a pIC50 [3] of under 3.30. It also gave a pIC50 [4] of under 3.30.

In the case of `O=C1NC2N=CNC2C(=O)N(Cc2ccccc2)N1` (centres undefined), the pIC50 [1] was under 3.30, the pIC50 [5] was under 3.30 and the pIC50 [6] was under 3.30. For the same compound, the pIC50 [7] was under 3.30, the pIC50 [2] was under 3.30 and the pIC50 [8] was under 3.30. It also gave a pIC50 [3] of 5.89 and a pIC50 [4] of under 3.30.

With `NC1=NC(=O)C2C(N=CN2CCOCP(=O)(O)O)C(=O)N1` (centres undefined) the pIC50 [1] was under 3.30, the pIC50 [2] was under 3.30 and the pIC50 [3] was 3.30. For the same compound, the pIC50 [4] was 3.70.

In the case of `O=C1NNC(=O)C2C(N=CN2C2O[C@H](COP(=O)(O)OP(=O)(O)OP(=O)(O)O)[C@@H](O)[C@H]2O)N1` (some centres undefined), the pKi [11] was 4.82, the pIC50 [12] was 3.90 and the pIC50 [13] was 4.40. For the same compound, the pKi [14] was 5.54, the pKi [15] was 4.35 and the pIC50 [16] was 5.40. For the same compound, the pIC50 [17] was 5.82 and the pKi [18] was 5.77.

For `N=C1N=C(N)N=C(N)C2N=CN(C3O[C@@H](COP(=O)(O)OP(=O)(O)OP(=O)(O)O)[C@H](O)[C@@H]3O)C12` (some centres undefined), the pKi [11] was 5.46, the pIC50 [12] was 4.40 and the pIC50 [13] was 4.92. For the same compound, the pKi [14] was 6.42, the pKi [15] was 4.82 and the pIC50 [16] was 6.82. For the same compound, the pIC50 [17] was 6.26 and the pKi [18] was 6.70.

Work on `N=C1N=C(N)N=C(N)C2N=CN(C3O[C@@H](CO)[C@H](O)[C@@H]3O)C12` (some centres undefined) yielded a pIC50 [1] of under 3.30, a pIC50 [2] of under 3.30 and a pIC50 [3] of under 3.30. The pIC50 [4] was under 3.30.

`NC1=NC(=O)C2C(N=CN2[C@@H]2O[C@H](CO)C(O)[C@H]2O)C(=O)N1` (single isomer, unassigned) showed a pIC50 [19] of under 3.30 and a pIC50 [20] of 6.89.

With `NC1=NC(=O)C2C(N=CN2[C@H]2CC(O)[C@@H](CO)O2)C(=O)N1` (single isomer, unassigned) the pIC50 [1] was under 3.30, the pIC50 [2] was under 3.30 and the ED200 [10] was 100 µM. It also gave a pIC50 [3] of under 3.30.

Compound `NC1=NC(=O)C2C(N=C(c3ccccc3)N2C2O[C@H](CO)C(O)[C@H]2O)C(=O)N1` (single isomer, unassigned) has a pIC50 [21] of 5.17 and a pIC50 [22] of 6.30.

With `O=C1NNC(=O)C2C(N=CN2C2O[C@H](CO)C(O)[C@H]2O)N1` (single isomer, unassigned) the pIC50 [1] was under 3.30, the pIC50 [2] was under 3.30 and the pIC50 [3] was under 3.30. For the same compound, the pIC50 [4] was under 3.30.
